Laboratory results taken from ChEMBL document CHEMBL1938298, “Synthesis and characterization of [¹²⁵I]2-iodo N-[(S)-{(S)-1-methylpiperidin-2-yl}(phenyl)methyl]3-trifluoromethyl-benzamide as novel imaging probe for glycine transporter 1” (Bioorg Med Chem, 2011).
Calls of active or inactive are those of the source. No cut-off for these calls is given here.

What was measured:
[1] = test system: Mus musculus; assay: In vivo binding affinity to GlyT1 in ddY mouse brain thalamus at 200 kBq, iv after 60 mins by autoradiography relative to control; format: functional, organism-based; conditions: tested as the 125I-labelled form
[2] = molecular target: T1, Sodium- and chloride-dependent glycine transporter 1 (Rattus norvegicus) (UniProt P28572); assay: Binding affinity to GlyT1 in rat brain cerebellum at 0.03 to 0.04 nM preincubated for 20 mins in binding buffer before compound addition measured after 30 mins by autoradiography in presence of 0.01 mM GlyT1 inhibitor HPCP relative to control; format: tissue-based; conditions: tested as the 125I-labelled form
T1 sequence (whole entry): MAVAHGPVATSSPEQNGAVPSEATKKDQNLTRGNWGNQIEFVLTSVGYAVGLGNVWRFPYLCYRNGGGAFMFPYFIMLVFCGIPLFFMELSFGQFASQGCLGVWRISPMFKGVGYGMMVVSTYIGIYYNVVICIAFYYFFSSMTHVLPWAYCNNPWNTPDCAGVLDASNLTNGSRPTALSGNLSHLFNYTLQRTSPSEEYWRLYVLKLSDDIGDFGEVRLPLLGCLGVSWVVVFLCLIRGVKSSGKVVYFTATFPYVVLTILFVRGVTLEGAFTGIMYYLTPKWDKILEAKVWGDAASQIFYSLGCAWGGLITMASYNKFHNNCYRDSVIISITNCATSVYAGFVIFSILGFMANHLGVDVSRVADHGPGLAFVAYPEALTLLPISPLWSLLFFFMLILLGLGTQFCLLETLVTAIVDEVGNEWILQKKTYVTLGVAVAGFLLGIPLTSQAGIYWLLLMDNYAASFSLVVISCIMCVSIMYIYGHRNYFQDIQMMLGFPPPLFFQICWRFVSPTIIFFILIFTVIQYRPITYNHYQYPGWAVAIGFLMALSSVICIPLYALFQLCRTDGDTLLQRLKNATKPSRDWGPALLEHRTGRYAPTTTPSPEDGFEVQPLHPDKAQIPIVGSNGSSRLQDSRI
Outline: (§1)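 Rat brain sagittal sections (20 µm) preincubated 20 min at 25 °C in Tris-HCl buffer pH 7.5 (NaCl, KCl, MgCl2, CaCl2), then 30 min at 25 °C with [125I] tracer (100 kBq, 0.03–0.04 nM) plus competitor (10 µM; glycine 1 or 10 mM). Cold washes, imaging plate 3 days, ROI PSL minus background per mm². % control from ≥triplicate slices, three rats.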

[3] = molecular target: T1, Sodium- and chloride-dependent glycine transporter 1 (Rattus norvegicus); assay: Binding affinity to GlyT1 in rat brain medullary region at 0.03 to 0.04 nM preincubated for 20 mins in binding buffer before compound addition measured after 30 mins by autoradiography relative to control; format: tissue-based; conditions: tested as the 125I-labelled form
Outline: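 Rat brain sagittal sections (20 µm), 20 min preincubation at 25 °C in Tris-HCl pH 7.5 binding buffer, then [125I] tracer (100 kBq, 0.03–0.04 nM) for 30 min at 25 °C. Nonspecific binding taken with 10 µM unlabeled ligand. Imaging-plate read-out as (PSL−BG)/mm². Mean ± SD, n = 4–5 from at least three rats; Mann–Whitney U-test.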

[4] = test system: Mus musculus; assay: In vivo binding affinity to GlyT1 in ddY mouse brain medullary region at 33.3 kBq, iv after 30 mins in presence of SSR504734 2 mg/kg, iv administered 15 mins prior to compound administration relative to control; format: functional, organism-based; design: dose 2 mg/kg; conditions: Medulla of organ, tested as the 125I-labelled form
[5] = molecular target: T1, Sodium- and chloride-dependent glycine transporter 1 (Rattus norvegicus); assay: Binding affinity to GlyT1 in rat brain medullary region at 0.03 to 0.04 nM preincubated for 20 mins in binding buffer before compound addition measured after 30 mins by autoradiography in presence of 0.01 mM GlyT1 inhibitor ALX5407 relative to control; format: tissue-based; conditions: tested as the 125I-labelled form; outline: as §1
[6] = test system: Mus musculus; assay: In vivo binding affinity to GlyT1 in ddY mouse brain striatum at 33.3 kBq, iv after 60 mins in presence of N-Me-SSR504734 2 mg/kg, iv administered 15 mins prior to compound administration relative to control; format: functional, organism-based; design: dose 2 mg/kg; conditions: tested as the 125I-labelled form
[7] = molecular target: T1, Sodium- and chloride-dependent glycine transporter 1 (Rattus norvegicus); assay: Binding affinity to GlyT1 in rat brain cerebellum at 0.03 to 0.04 nM preincubated for 20 mins in binding buffer before compound addition measured after 30 mins by autoradiography in presence of 1 mM GlyT1 substrate glycine relative to control; format: tissue-based; conditions: tested as the 125I-labelled form; outline: as §1
[8] = molecular target: T1, Sodium- and chloride-dependent glycine transporter 1 (Rattus norvegicus); assay: Binding affinity to GlyT1 in rat brain midbrain at 0.03 to 0.04 nM preincubated for 20 mins in binding buffer before compound addition measured after 30 mins by autoradiography in presence of 0.01 mM GlyT1 inhibitor ALX5407 relative to control; format: tissue-based; conditions: tested as the 125I-labelled form; outline: as §1
[9] = test system: Mus musculus; assay: In vivo binding affinity to GlyT1 in ddY mouse brain striatum at 33.3 kBq, iv after 60 mins in presence of SSR504734 2 mg/kg, iv administered 15 mins prior to compound administration relative to control; format: functional, organism-based; design: dose 2 mg/kg; conditions: tested as the 125I-labelled form
[10] = molecular target: T1, Sodium- and chloride-dependent glycine transporter 1 (Rattus norvegicus); assay: Binding affinity to GlyT1 in rat brain cerebellum at 0.03 to 0.04 nM preincubated for 20 mins in binding buffer before compound addition measured after 30 mins by autoradiography in presence of 0.01 mM GlyT1 inhibitor SSR504734 relative to control; format: tissue-based; conditions: tested as the 125I-labelled form; outline: as §1
[11] = test system: Mus musculus; assay: In vivo binding affinity to GlyT1 in ddY mouse brain thalamus at 33.3 kBq, iv after 60 mins in presence of SSR504734 2 mg/kg, iv administered 15 mins prior to compound administration relative to control; format: functional, organism-based; design: dose 2 mg/kg; conditions: tested as the 125I-labelled form
[12] = test system: Mus musculus; assay: In vivo binding affinity to GlyT1 in ddY mouse brain cerebellum at 200 kBq, iv after 60 mins by autoradiography relative to control; format: functional, organism-based; conditions: tested as the 125I-labelled form
Outline: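 Ex vivo autoradiography in mice given 200 kBq [125I]tracer i.v. and killed at 60 min. Brains were removed, frozen on dry ice and cut into 20 µm sagittal cryosections, which were exposed to an imaging plate for 7 days. Regional signal was quantified as PSL/mm² (n = 5) and compared to control by Kruskal–Wallis with Dunn's post-test.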

[13] = test system: Stomach; assay: Drug uptake in ddY mouse stomach at 11.1 kBq, iv after 60 min by gamma counting; format: ADME, organism-based; conditions: in vivo, 1 h
Outline: (§2)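 Male ddY mice (6 weeks, 30–35 g) were given about 11.1 kBq of [125I]tracer in 0.1 mL i.v. via the tail vein. At each time point the animals were killed and organs dissected, weighed and gamma-counted. Uptake is expressed as % injected dose per gram of tissue, mean ± SD, n = 5–6.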

[14] = test system: Stomach; assay: Drug uptake in ddY mouse stomach at 11.1 kBq, iv after 180 min by gamma counting; format: ADME, organism-based; conditions: in vivo, 3 h; outline: as §2
[15] = test system: Kidney; assay: Drug uptake in ddY mouse kidney at 11.1 kBq, iv after 60 min by gamma counting; format: ADME, organism-based; conditions: in vivo, 1 h; outline: as §2
[16] = test system: Heart; assay: Drug uptake in ddY mouse heart at 11.1 kBq, iv after 0.5 min by gamma counting; format: ADME, organism-based; conditions: in vivo
Outline: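 Male ddY mice (6 weeks, 30–35 g) received about 11.1 kBq [125I]tracer in 0.1 mL i.v. via tail vein. Killed at set times, organs dissected and weighed, radioactivity gamma counted. Reported as % injected dose/g tissue, mean ± SD, n = 5–6.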

[17] = test system: Mus musculus; assay: In vivo binding affinity to GlyT1 in ddY mouse brain midbrain at 33.3 kBq, iv after 60 mins in presence of N-Me-SSR504734 2 mg/kg, iv administered 15 mins prior to compound administration relative to control; format: functional

Row | Activity [2] [%] | Activity [3] | Activity [5] [%] | Activity [7] [%] | Activity [8] [%] | Activity [10] [%] | Drug uptake [13] [% ID/g] | Drug uptake [14] [% ID/g] | Drug uptake [15] [% ID/g] | Drug uptake [16] [% ID/g] | Structure (SMILES) | Activity [1] | Activity [4] | Activity [6] | Activity [9] | Activity [11] | Activity [12] | Activity [17] [%]
1 | 23 | Active | 25.3 | 97.4 | 36.2 | 27.7 | – | – | – | – | CN1CCCC[C@H]1[C@@H](NC(=O)c1cccc(C(F)(F)F)c1I)c1ccccc1 | Active | inactive | Active | inactive | inactive | Active | –
2 | – | – | – | – | – | – | 8.26 | 12.73 | 8.27 | 8.19 | CN1CCCC[C@H]1[C@@H](NC(=O)c1cccc(C(F)(F)F)c1[125I])c1ccccc1 | – | – | – | – | – | – | 48
